Test results published in ChEMBL document CHEMBL5661979, “Pharmacological inhibition of BMK1 suppresses tumor growth through promyelocytic leukemia protein” (Cancer Cell, 2010).

Key:
[1] = target: Ribosomal protein S6 kinase alpha-5 (Homo sapiens, UniProt O75582); assay: Inhibition of MSK1 domain 1 in human HeLa cells lysate at 50 uM pre incubated for 15 mins followed by ATP acyl phosphate probe addition and measured after 10 mins by LC-MS/MS analysis relative to control; type: subcellular; conditions: time 25.0 min
[2] = target: Serine/threonine-protein kinase 38-like (Homo sapiens, UniProt Q9Y2H1); assay: Inhibition of NDR2 in human HeLa cells lysate pre incubated for 15 mins followed by ADP acyl phosphate probe addition and measured after 10 mins by LC-MS/MS analysis; type: subcellular
[3] = target: T1, Casein kinase I isoform alpha (Homo sapiens, UniProt P48729); assay: Inhibition of CK1alpha in human HeLa cells lysate at 2 uM pre incubated for 15 mins followed by ATP acyl phosphate probe addition and measured after 10 mins by LC-MS/MS analysis relative to control; type: subcellular; conditions: time 25.0 min
[4] = target: Cyclin-dependent kinase 5 (Homo sapiens, UniProt Q00535); assay: Inhibition of CDK5 in human HeLa cells lysate pre incubated for 15 mins followed by ADP acyl phosphate probe addition and measured after 10 mins by LC-MS/MS analysis; type: subcellular
Outline: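 KiNativ profiling in HeLa lysate (5 mg/mL total protein). Lysate incubated 15 min with inhibitor at 50, 10, 2, 0.8 or 0 μM. ATP or ADP acylphosphate probe then added (5 μM final) and reacted 10 min. Reaction stopped with urea and analysed by targeted MS, using up to four fragment ions per kinase peptide-probe conjugate. % inhibition taken against untreated lysate. Run in duplicate.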

[5] = Inhibition of PKD1/2 in human HeLa cells lysate at 2 uM pre incubated for 15 mins followed by ATP acyl phosphate probe addition and measured after 10 mins by LC-MS/MS analysis relative to control; conditions: 25 min, condition cancer
RPS6KA1/RPS6KA2/RPS6KA3 = RPS6KA1/RPS6KA2/RPS6KA3 (Homo sapiens, UniProt P51812+Q15349+Q15418); assay: Inhibition of RSK1/2/3 in human HeLa cells lysate at 2 uM pre incubated for 15 mins followed by ATP acyl phosphate probe addition and measured after 10 mins by LC-MS/MS analysis relative to control; type: subcellular; conditions: time 25.0 min
[6] = target: Serine/threonine-protein kinase 24 (Homo sapiens, UniProt Q9Y6E0); assay: Inhibition of MST3 in human HeLa cells lysate pre incubated for 15 mins followed by ADP acyl phosphate probe addition and measured after 10 mins by LC-MS/MS analysis; type: subcellular
[7] = target: T2, Serine/threonine-protein kinase 4 (Homo sapiens) (UniProt Q13043); assay: Inhibition of MST1 in human HeLa cells lysate at 10 uM pre incubated for 15 mins followed by ADP acyl phosphate probe addition and measured after 10 mins by LC-MS/MS analysis relative to control; type: subcellular; conditions: time 25.0 min
T2 sequence (whole entry): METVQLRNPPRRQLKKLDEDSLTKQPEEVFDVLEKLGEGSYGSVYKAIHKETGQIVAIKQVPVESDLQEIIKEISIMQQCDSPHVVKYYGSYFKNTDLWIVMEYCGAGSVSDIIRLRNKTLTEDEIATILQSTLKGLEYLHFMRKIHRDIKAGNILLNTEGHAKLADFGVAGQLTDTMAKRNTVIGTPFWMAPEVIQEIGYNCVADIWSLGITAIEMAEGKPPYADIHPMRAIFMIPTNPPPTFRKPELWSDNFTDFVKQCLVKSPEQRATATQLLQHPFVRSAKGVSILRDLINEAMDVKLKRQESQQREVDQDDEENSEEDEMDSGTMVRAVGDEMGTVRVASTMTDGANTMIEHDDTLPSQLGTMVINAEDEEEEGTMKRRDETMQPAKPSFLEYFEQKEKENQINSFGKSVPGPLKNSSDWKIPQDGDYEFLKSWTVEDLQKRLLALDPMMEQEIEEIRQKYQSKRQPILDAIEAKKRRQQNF

[8] = Inhibition of SRC/FYN/YES in human HeLa cells lysate pre incubated for 15 mins followed by ATP acyl phosphate probe addition and measured after 10 mins by LC-MS/MS analysis; type: subcellular
[9] = target: T1, Casein kinase I isoform alpha; assay: Inhibition of CK1alpha in human HeLa cells lysate at 50 uM pre incubated for 15 mins followed by ATP acyl phosphate probe addition and measured after 10 mins by LC-MS/MS analysis relative to control; type: subcellular; conditions: time 25.0 min
[10] = Toxicity in C57Bl/6 mouse assessed as effect on creatinine level at 50 mg/kg, ip for 14 days (reference value: < 0.2 mg/dl); type: organism-based; conditions: in vivo, 336 h, time 14 day
[11] = target: Mitogen-activated protein kinase 14 (Homo sapiens, UniProt Q16539); assay: Inhibition of P38a interaction site in human HeLa cells lysate pre incubated for 15 mins followed by ATP acyl phosphate probe addition and measured after 10 mins by LC-MS/MS analysis; type: subcellular
[12] = Inhibition of NEK6/7 in human HeLa cells lysate at 2 uM pre incubated for 15 mins followed by ATP acyl phosphate probe addition and measured after 10 mins by LC-MS/MS analysis relative to control; conditions: 25 min, condition cancer
[13] = target: T3, Serine/threonine-protein kinase D3 (Homo sapiens) (UniProt O94806); assay: Inhibition of PKD3 in human HeLa cells lysate at 2 uM pre incubated for 15 mins followed by ADP acyl phosphate probe addition and measured after 10 mins by LC-MS/MS analysis relative to control; type: subcellular; conditions: time 25.0 min
T3 sequence (whole entry): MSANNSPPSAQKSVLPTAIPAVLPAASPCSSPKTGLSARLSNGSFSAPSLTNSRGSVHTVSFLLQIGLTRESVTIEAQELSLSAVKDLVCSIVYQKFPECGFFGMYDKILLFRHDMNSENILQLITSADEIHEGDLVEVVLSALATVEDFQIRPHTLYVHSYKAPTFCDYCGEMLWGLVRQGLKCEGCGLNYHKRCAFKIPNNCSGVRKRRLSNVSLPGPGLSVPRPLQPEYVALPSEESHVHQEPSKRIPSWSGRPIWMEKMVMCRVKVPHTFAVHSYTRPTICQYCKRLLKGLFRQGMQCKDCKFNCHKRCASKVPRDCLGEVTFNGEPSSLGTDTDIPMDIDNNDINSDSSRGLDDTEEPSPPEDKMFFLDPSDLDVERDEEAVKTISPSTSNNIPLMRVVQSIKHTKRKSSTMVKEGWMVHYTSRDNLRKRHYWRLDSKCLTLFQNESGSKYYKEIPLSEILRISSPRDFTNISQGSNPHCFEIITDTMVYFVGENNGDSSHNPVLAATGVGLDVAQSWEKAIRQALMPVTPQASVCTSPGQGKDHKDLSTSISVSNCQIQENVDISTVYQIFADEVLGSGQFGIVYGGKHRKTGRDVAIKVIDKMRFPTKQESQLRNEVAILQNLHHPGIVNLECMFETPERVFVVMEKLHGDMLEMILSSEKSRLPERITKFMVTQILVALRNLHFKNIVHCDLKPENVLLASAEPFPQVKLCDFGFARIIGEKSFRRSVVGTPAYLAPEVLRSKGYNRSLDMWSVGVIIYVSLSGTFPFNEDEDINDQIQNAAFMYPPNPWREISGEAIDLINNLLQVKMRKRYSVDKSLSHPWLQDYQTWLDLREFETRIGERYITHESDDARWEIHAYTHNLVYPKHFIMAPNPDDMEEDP

T1 sequence (P48729 2-337 limits assumed): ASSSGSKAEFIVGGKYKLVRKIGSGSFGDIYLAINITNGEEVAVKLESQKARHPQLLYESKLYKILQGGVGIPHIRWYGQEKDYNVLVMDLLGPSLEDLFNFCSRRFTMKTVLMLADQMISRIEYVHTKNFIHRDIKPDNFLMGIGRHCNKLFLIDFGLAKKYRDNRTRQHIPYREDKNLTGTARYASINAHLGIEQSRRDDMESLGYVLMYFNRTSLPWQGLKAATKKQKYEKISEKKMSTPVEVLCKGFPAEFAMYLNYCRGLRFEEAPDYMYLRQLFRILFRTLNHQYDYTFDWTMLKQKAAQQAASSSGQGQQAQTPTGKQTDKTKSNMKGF
Serine/threonine-protein kinase 24, sequence (Q9Y6E0 whole entry): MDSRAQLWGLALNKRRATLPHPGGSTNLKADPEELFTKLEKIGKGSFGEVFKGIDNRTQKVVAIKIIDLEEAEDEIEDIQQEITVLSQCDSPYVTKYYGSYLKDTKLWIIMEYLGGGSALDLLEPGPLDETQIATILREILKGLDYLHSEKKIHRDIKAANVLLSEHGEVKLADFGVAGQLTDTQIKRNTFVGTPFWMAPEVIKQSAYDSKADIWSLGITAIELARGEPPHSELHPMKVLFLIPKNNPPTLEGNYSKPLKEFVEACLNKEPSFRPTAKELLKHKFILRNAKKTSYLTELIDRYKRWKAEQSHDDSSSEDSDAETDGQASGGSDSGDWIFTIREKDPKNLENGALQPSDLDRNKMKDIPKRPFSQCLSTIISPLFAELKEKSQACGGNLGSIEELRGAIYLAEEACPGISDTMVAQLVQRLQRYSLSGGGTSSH
Serine/threonine-protein kinase 38-like, sequence (Q9Y2H1 whole entry, canonical isoform): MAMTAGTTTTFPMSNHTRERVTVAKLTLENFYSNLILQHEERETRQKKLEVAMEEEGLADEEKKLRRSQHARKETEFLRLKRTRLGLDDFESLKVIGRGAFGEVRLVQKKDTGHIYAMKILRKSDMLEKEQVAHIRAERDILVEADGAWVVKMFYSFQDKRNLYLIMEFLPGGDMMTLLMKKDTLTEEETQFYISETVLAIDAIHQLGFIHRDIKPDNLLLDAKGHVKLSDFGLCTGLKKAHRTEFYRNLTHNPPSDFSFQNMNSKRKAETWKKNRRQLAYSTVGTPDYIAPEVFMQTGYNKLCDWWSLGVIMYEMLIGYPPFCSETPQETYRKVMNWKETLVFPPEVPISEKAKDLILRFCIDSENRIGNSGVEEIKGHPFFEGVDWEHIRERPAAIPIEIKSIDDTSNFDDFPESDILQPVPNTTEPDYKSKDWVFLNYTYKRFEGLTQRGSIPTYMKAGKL
Mitogen-activated protein kinase 14, sequence (Q16539 whole entry): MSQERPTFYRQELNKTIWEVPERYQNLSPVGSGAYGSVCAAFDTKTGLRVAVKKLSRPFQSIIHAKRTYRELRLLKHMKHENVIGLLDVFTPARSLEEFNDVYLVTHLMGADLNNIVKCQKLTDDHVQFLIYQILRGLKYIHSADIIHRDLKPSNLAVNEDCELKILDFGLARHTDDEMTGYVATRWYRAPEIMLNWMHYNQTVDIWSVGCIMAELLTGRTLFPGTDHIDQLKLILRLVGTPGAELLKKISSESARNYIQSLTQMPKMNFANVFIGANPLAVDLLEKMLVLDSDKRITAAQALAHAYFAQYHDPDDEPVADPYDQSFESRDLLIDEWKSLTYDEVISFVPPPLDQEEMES
Ribosomal protein S6 kinase alpha-5, sequence (O75582 whole entry, looked up, the tested form may be a part): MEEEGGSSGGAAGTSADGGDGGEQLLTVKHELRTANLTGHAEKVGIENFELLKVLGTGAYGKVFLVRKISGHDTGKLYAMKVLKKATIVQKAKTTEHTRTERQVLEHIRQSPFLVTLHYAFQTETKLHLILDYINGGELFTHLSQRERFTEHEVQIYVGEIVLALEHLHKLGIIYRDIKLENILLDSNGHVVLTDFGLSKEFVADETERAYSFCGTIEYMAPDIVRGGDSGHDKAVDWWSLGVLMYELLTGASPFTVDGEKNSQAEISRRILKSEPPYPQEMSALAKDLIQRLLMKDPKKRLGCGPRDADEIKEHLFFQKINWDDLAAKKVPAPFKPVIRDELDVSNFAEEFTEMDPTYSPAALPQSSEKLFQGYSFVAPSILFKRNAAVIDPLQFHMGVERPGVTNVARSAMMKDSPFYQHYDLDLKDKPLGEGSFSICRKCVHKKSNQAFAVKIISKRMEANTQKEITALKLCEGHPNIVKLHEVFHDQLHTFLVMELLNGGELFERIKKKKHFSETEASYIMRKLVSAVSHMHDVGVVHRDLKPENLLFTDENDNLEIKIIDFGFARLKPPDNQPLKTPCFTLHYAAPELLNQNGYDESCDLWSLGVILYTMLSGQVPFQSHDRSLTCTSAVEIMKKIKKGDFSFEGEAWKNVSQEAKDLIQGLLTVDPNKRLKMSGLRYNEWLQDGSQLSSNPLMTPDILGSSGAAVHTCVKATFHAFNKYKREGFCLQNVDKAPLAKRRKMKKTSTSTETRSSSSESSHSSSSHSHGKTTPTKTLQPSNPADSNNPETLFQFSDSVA
RPS6KA1/RPS6KA2/RPS6KA3, sequence (P51812 whole entry, looked up): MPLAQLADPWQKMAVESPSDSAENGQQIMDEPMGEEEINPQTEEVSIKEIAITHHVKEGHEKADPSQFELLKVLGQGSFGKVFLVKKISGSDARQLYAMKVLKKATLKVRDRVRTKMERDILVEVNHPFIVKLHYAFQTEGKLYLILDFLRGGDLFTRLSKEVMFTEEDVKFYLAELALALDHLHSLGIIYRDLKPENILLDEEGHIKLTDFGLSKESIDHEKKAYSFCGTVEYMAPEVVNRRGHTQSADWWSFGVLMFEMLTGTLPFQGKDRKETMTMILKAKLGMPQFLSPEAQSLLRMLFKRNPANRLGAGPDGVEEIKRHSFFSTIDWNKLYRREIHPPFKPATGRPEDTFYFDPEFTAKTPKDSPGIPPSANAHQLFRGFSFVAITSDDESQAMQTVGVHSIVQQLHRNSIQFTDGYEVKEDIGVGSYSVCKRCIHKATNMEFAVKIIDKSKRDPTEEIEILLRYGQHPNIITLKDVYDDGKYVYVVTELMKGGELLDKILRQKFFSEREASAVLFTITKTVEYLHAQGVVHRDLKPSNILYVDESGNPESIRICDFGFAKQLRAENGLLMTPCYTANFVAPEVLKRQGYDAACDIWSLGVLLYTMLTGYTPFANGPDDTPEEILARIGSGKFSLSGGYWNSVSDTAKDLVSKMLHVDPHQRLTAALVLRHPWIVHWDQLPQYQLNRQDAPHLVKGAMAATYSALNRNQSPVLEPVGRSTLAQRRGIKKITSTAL
RPS6KA1/RPS6KA2/RPS6KA3, sequence (Q15349 whole entry, looked up): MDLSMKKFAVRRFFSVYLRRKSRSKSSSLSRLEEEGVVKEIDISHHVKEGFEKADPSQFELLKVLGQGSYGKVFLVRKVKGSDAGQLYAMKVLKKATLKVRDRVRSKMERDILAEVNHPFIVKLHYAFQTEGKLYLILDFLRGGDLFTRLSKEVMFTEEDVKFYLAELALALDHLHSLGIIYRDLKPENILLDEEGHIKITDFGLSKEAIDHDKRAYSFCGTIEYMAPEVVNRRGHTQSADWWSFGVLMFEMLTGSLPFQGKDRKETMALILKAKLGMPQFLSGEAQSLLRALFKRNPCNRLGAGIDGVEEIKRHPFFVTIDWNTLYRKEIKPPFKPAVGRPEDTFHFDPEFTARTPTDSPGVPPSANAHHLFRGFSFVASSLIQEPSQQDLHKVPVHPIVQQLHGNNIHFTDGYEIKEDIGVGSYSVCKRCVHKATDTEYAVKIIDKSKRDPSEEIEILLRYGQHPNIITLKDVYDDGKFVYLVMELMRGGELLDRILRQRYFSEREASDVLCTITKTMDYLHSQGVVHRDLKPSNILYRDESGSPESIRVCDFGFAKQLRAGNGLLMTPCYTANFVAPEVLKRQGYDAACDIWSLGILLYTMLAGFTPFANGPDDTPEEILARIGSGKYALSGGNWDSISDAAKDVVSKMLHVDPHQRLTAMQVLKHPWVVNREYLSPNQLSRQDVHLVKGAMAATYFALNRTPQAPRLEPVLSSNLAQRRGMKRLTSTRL
RPS6KA1/RPS6KA2/RPS6KA3, sequence (Q15418 whole entry, looked up): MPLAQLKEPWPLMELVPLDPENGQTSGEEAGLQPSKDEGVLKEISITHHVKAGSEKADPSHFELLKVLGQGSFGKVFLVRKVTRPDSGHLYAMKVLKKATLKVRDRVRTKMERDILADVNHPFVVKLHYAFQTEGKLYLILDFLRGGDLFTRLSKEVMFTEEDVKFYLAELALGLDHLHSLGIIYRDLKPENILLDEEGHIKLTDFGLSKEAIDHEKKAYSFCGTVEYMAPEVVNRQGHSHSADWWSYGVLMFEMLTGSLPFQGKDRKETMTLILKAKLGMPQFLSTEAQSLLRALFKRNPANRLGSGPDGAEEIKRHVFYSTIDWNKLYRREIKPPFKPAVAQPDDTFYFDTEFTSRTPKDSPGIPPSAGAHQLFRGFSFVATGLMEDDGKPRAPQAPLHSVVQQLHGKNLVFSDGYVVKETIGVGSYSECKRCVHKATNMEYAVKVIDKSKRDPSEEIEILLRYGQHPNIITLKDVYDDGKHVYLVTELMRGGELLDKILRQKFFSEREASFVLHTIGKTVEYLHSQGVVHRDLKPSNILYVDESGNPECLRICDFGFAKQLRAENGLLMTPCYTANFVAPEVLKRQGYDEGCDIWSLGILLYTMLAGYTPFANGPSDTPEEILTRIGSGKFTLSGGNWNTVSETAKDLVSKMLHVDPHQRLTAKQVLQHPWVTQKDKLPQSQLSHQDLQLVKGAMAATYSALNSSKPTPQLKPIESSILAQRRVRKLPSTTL
Cyclin-dependent kinase 5, sequence (Q00535 whole entry, the tested form may be a part): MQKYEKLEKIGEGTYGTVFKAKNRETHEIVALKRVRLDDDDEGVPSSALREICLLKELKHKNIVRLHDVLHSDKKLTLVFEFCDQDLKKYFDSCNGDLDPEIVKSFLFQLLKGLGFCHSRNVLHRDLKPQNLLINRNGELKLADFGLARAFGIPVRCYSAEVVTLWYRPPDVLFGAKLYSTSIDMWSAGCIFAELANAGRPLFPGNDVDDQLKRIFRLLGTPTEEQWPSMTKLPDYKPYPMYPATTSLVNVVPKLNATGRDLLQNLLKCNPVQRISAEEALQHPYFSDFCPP

CCOc1cc(N2CCC(O)CC2)ccc1Nc1ncc2c(n1)N(C)c1ccccc1C(=O)N2C
inhibition [1]: 4.6%
IC50 [2]: > 50 µM
inhibition [3]: 2.6%
IC50 [4]: > 50 µM
inhibition at 2 µM [5]: 27.1%
inhibition (RPS6KA1/RPS6KA2/RPS6KA3): 11.6%
IC50 [6]: > 50 µM
inhibition [7]: 30.1%
IC50 [8]: > 50 µM
inhibition [9]: 0.1%
Activity [10]: < 0.2 mg/dL
IC50 [11]: > 50 µM
inhibition at 2 µM [12]: -4.1%
inhibition [13]: 5.5%
